Laboratory results: ChEMBL document CHEMBL3297741, “Cytotoxic cleistanthane and cassane diterpenoids from the entomogenous fungus Paraconiothyrium hawaiiense” (J Nat Prod, 2014)
The source made the active and inactive calls. No cut-off for these calls is given here.

Assays:
Assay type in all cases: functional, cell-based
HeLa [1] = experiment: Cytotoxicity against human HeLa cells at 50 uM after 48 hrs by […]
Outline: (§1)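 Single concentration of 50 μM tested in the MTS proliferation assay. Cells were seeded at (2−5) × 10^3 per well and attached overnight. Compound was diluted in medium from 100 mM DMSO stock, alongside a 0.1% DMSO vehicle. Plates were incubated 48 h at 37 °C in humidified 5% CO2. MTS was added for 90 min at 37 °C, then absorbance read at 490 nm. Run in triplicate.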

T-24 = experiment: Cytotoxicity against human T24 cells at 50 uM after 48 hrs by […]; outline: as §1
HCT-116 [2] = experiment: Cytotoxicity against human HCT116 cells at 50 uM after 48 hrs by […]; outline: as §1
A549 [3] = experiment: Cytotoxicity against human A549 cells at 50 uM after 48 hrs by […]; outline: as §1
MCF7 [4] = experiment: Cytotoxicity against human MCF7 cells at 50 uM after 48 hrs by […] assay; outline: as §1
A549 [5] = experiment: Cytotoxicity against human A549 cells after 48 hrs by […]; details: A549, 48 h
Outline: (§2)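 MTS read-out. Cells were seeded at (2−5) × 10^3 per well, depending on growth rate, and attached overnight. Medium was then replaced with medium holding serial dilutions of compound from 100 mM DMSO stocks, with 0.1% DMSO vehicle and cisplatin control. Plates were incubated 48 h at 37 °C in humidified 5% CO2. MTS was added for 90 min at 37 °C in the dark, and absorbance read at 490 nm. Triplicate runs gave IC50.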

HeLa [6] = experiment: Cytotoxicity against human HeLa cells after 48 hrs by […]; outline: as §2
MCF7 [7] = experiment: Cytotoxicity against human MCF7 cells after 48 hrs by […]; details: MCF7, 48 h; outline: as §2
[8] = Cytotoxicity against human T24 cells after 48 hrs by […]; details: T-24, 48 h; outline: as §2
HCT-116 [9] = experiment: Cytotoxicity against human HCT116 cells after 48 hrs by […]; details: HCT-116, 48 h; outline: as §2

| Compound | inhibition (HeLa [1]) | inhibition (T-24) | inhibition (HCT-116 [2]) | inhibition (A549 [3]) | inhibition (MCF7 [4]) | IC50 (A549 [5]) | IC50 (HeLa [6]) | IC50 (MCF7 [7]) | IC50 [8] | IC50 (HCT-116 [9]) |
| --- | --- | --- | --- | --- | --- | --- | --- | --- | --- | --- |
| C=CC1=CC[C@H]2[C@@H](CC(=O)[C@@]3(O)[C@@]4(C)C(=O)O[C@H]4CC[C@]23C)[C@H]1C | inactive | inactive | inactive | inactive | inactive | – | – | – | – | – |
| C=C[C@@H]1C(=C)CC[C@H]2[C@H]1C[C@H]1OC(=O)[C@@]3(C)[C@H](OC(C)=O)CC[C@@]2(C)[C@@]13O | – | – | – | – | – | 43.6 µM | 43.7 µM | 23.4 µM | 20.7 µM | 37.3 µM |
| C=C[C@@H]1C(=C)CC[C@H]2[C@H]1CC(=O)[C@@]1(O)[C@@]3(C)C(=O)O[C@H]3CC[C@]21C | – | – | – | – | – | 7.48 µM | 2.84 µM | 7.43 µM | 4.26 µM | 6.23 µM |
| C=C[C@@H]1C(=C)CC[C@H]2[C@H]1C[C@H]1OC(=O)[C@@]3(C)[C@H](O)CC[C@@]2(C)[C@@]13O | – | – | – | – | – | – | 50.3 µM | – | – | – |
